The values below come from ChEMBL document CHEMBL3351736, “A promising camptothecin derivative: Semisynthesis, antitumor activity and intestinal permeability” (Eur J Med Chem, 2014).

Data set [1] concerns HeLa. Kind of data set: Cytotoxicity against human HeLa cells after 24 hrs by MTT assay. Format: functional, cell-based. In a few lines:
(§1)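 Cells seeded at 25000 per well and held 24 h at 37 °C in 5% CO2. Medium was then renewed and compounds added at increasing concentrations (DMSO 0.1%, or water for topotecan) for 24 h. MTT solution (5 mg/mL) was added for 3 h at 37 °C, then absorbance read at 570 nm, corrected at 630 nm. IC50 in µM.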
A general note: Formazan colour is commonly taken as a measure of viable cells.

Data set [2] relates to Caco-2. Kind of data set: Induction of apoptosis in human Caco2 cells assessed as late apoptotic cells at 0.05 uM after 48 hrs by Annexin V/propidium iodide staining-based flow cytometric analysis (reference value: 2.20 +/- 0.77%). Format: functional. For orientation: In flow cytometry, cells or beads pass a laser one at a time.
Data set [3] deals with A-375. Kind of data set: Cytotoxicity against human A375 cells after 24 hrs by MTT assay. As to conditions: A-375, 24 h. Format: functional, cell-based. Put shortly: as §1
For data set [4], the system named is A-375. Kind of data set: Induction of apoptosis in human A375 cells assessed as inhibition of DNA synthesis at 0.8 to 1.6 uM after 24 hrs by BrdU staining-based ELISA. It counts as functional, cell-based. In a few lines: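 BrdU colorimetric cell proliferation ELISA. Cells seeded at 25,000 per well, compounds added 24 h after seeding and incubated 24 h. Cells fixed and the immunoassay run per kit. Absorbance read at 370-492 nm over 3 intervals of 5 min; absorbance difference proportional to BrdU incorporation. Mean of three separate experiments in triplicate, compared with untreated control.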
(Uptake of a labelled nucleoside into DNA is a usual measure of proliferation.)

The subject of data set [5] is A-375. Kind of data set: Induction of apoptosis in human A375 cells assessed as p53 phosphorylation at Ser15 by Western blotting analysis. Format: functional, cell-based. Put shortly: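 Cells treated 24 h. About 10^6 cells lysed on ice 15 min in Hepes pH 7.4/Triton X-100 buffer with phosphatase and protease inhibitors, then spun 13,000 × g. 30 µg protein run on 12% SDS-PAGE and blotted to nitrocellulose. Primary anti-phospho-p53 (Ser15) and anti-p53 at 1:1000 for 2 h at room temperature, then HRP secondary and ECL densitometry. Results referred to untreated control.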

The subject of data set [6] is Caco-2. Kind of data set: Induction of apoptosis in human Caco2 cells assessed as vital cells at 0.5 uM after 24 hrs by Annexin V/propidium iodide staining-based flow cytometric analysis (reference value: 96.67 +/- 1.02%). It counts as functional.
For data set [7], the system named is Caco-2. Kind of data set: Induction of apoptosis in human Caco2 cells assessed as necrotic cells at 0.5 uM after 24 hrs by Annexin V/propidium iodide staining-based flow cytometric analysis (reference value: 0.41 +/- 0.02%). It counts as functional.
For a further data set, the system named is MDA-MB-231. Kind of data set: Cytotoxicity against human MDA-MB-231 cells after 24 hrs by MTT assay. It counts as functional, cell-based. The note with it: MDA-MB-231, 24 h. In a few lines:
as §1

The subject of data set [8] is Caco-2. Kind of data set: Induction of apoptosis in human Caco2 cells assessed as vital cells at 0.05 uM after 48 hrs by Annexin V/propidium iodide staining-based flow cytometric analysis (reference value: 96.67 +/- 1.02%). It counts as functional.
A further data set has as its system Jurkat. Kind of data set: Cytotoxicity against human Jurkat cells after 24 hrs by MTT assay. It counts as functional, cell-based. In a few lines: as §1
Data set [9] concerns Caco-2. Kind of data set: Induction of apoptosis in human Caco2 cells assessed as early apoptotic cells at 0.05 uM after 48 hrs by Annexin V/propidium iodide staining-based flow cytometric analysis (reference value: 0.72 +/- 0.03%). It counts as functional.
The nature of data set [10]: Effective permeability from apical to basolateral side in human Caco2 cells at 50 uM after 15 to 90 mins by HPLC analysis. It counts as ADME, cell-based. The note with it: Caco-2, read-out: Peff. In a few lines:
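Caco-2 monolayers grown 19-22 days on polycarbonate transwell inserts (4.2 cm², 0.4 µm pore) at 37 °C, 5% CO2; TEER checked before and after each run. Compound added to donor side at 37 °C, 50 rpm. Receiver sampled at 15, 30, 60 and 90 min; donor sampled at start and end. HPLC analysis. Sodium azide, when used, placed on both sides. Three independent experiments.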

Data set [11] deals with HeLa. Kind of data set: Induction of apoptosis in human HeLa cells assessed as inhibition of DNA synthesis after 24 hrs by BrdU staining-based ELISA. Format: functional, cell-based. Put shortly:
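Cells seeded at 25,000/well; compounds added 24 h after seeding at a range of concentrations and incubated 24 h. Cells fixed, then colorimetric BrdU-incorporation ELISA. Absorbance read at 370-492 nm over 3 intervals of 5 min. Mean of three separate experiments with triplicate samples.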

For orientation: IC50 means the concentration at which inhibition is half-maximal. High values mean lower potency, low ones higher potency.

The structures appear in SMILES notation. Calls of active or inactive are those of the source. The calls are words filed in the database; no cut-off is given here.

Consider `CC[C@@]1(O)C(=O)OCc2c1cc1n(c2=O)Cc2cc3c(CN(C)C)c(O)ccc3nc2-1.Cl` [TOPOTECAN HYDROCHLORIDE], for which the IC50 in the data set with HeLa [1] came to 380 nM; in the data set with A-375 [3] it was 162 nM; in the data set with MDA-MB-231, 473 nM; in the data set with Jurkat, 127 nM. In addition, the Activity amounted to 48.06% in the data set with Caco-2 [2]; 53.08% with Caco-2 [6]; 8.54% in the data set on Caco-2 [7]; 45.2% in the data set on Caco-2 [8]; 2.36% in the data set with Caco-2 [9]. The result in the data set with A-375 [4] and with A-375 [5] was Active. The Papp A→B at 50 µM in data set [10] came to 1.77 ×10⁻⁶ cm/s. Further, the inhibition entry in the data set on HeLa [11] is “Dose-dependent effect”.
